Values joined by “and” are separate entries in the source; they are usually repeats but may differ in a detail not shown here. Equal entries are not always repeated. Where two headings read alike, the source gives them in different places.
Tests used:
[1] = biological target: membrane-bound F1Fo-ATPase (Escherichia coli, UniProt P0ABA6+P0ABB0+P0ABB4); experiment: ATP hydrolysis by membrane vesicles; type: biochemical, E. coli; conditions: for IC50: two replicates of 5-6 concentrations
F1-ATPase = F1-ATPase (Escherichia coli, UniProt P0ABA6+P0ABB0+P0ABB4); experiment: ATP hydrolysis by purified F1-ATPase, colorimetric phosphate release; type: biochemical, E. coli; conditions: for IC50: read-out: F1-ATPase Activity IC50
NDH-1 (Complex I) = NDH-1 (Complex I) (Escherichia coli, UniProt P31979); experiment: NDH-1 NADH oxidase activity in membrane vesicles; type: biochemical, E. coli; conditions: for NDH-1 Deamino-NADH oxidase Maximum inhibition: strain 1100 membranes
[2] = biological target: NDH-2 (alternative NADH dehydrogenase) (Escherichia coli, UniProt P00393); experiment: NDH-2 NADH oxidase activity in membrane vesicles of strain BA14; type: biochemical, E. coli
[3] = tested on: ATP synthase from E. coli; conditions: cited from earlier work
[4] = tested on: rat liver mitochondrial ATP synthase; conditions: read-out: IC50, rat liver mitochondrial ATP synthase; cited from earlier work
[5] = tested on: superoxide production by NDH-1 and NDH-2; type: biochemical, E. coli
Method in brief: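 E. coli membrane vesicles, prepared at pH 6.0, from strain MWC215 (no NDH-2) or BA14 (nuo deletion, no NDH-1); 200 μg in 0.2 ml of 50 mM MOPS pH 7.3 with 10 mM MgCl2. Preincubated 5 min with increasing test compound, then 5 μM MitoSOX plus 1.25 mM NADH added. Dark, 15 min, 30 °C; fluorescence 510/580 nm. Background controls: no NADH; SOD (150 units).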

[6] = membrane vesicles from wild type strain 1100
[7] = read-out: Membrane-bound ATPase Activity IC50, membrane vesicles from wild type strain 1100
[8] = read-out: NDH-2 NADH oxidase IC50, strain BA14 membranes, 250 μM NADH

Sequence of F1-ATPase (P0A6E6 2-139): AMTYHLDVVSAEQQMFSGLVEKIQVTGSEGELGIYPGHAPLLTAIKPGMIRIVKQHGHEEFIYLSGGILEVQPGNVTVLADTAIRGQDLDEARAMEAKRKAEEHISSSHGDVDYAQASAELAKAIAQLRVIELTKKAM
Sequence of F1-ATPase (P0ABB4 2-460): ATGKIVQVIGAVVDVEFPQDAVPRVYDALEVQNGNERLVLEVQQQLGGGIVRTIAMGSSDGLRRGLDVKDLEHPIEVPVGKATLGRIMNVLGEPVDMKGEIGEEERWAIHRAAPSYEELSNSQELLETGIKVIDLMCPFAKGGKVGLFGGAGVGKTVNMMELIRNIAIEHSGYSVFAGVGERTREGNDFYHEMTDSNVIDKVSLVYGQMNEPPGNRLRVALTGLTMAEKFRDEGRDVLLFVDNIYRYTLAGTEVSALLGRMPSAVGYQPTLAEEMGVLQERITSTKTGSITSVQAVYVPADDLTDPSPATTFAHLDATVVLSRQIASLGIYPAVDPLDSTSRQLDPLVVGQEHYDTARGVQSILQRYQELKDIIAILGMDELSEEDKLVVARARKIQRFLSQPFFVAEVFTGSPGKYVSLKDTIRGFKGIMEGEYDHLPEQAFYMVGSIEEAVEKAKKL
Sequence of F1-ATPase (P0ABB0 whole entry): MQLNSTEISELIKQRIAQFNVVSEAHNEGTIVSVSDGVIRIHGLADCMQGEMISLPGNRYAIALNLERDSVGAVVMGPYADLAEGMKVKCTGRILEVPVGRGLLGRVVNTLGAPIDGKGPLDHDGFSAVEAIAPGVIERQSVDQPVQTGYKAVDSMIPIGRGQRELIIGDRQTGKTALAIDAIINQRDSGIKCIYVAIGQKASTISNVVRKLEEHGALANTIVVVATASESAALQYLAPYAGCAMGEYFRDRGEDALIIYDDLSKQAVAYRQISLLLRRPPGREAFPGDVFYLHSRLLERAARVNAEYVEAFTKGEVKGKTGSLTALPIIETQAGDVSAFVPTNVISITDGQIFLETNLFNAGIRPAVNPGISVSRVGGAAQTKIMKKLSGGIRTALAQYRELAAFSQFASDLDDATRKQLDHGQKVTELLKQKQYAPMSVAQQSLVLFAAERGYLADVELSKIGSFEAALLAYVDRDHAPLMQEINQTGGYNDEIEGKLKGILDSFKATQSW
Sequence of F1-ATPase (P0ABA4 whole entry, further chain): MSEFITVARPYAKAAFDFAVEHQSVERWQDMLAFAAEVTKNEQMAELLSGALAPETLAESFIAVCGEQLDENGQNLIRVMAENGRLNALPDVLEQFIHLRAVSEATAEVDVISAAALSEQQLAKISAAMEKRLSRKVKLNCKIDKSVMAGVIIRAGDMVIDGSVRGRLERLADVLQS
Sequence of F1-ATPase (P0ABA6 whole entry): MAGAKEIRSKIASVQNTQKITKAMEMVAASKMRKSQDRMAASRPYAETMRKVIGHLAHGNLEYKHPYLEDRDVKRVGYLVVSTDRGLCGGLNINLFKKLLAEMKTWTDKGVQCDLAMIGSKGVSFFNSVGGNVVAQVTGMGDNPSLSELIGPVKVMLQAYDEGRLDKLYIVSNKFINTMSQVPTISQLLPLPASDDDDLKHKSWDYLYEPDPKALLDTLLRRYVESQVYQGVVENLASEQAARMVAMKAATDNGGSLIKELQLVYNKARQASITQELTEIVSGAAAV
Sequence of NDH-2 (alternative NADH dehydrogenase) (P00393 whole entry): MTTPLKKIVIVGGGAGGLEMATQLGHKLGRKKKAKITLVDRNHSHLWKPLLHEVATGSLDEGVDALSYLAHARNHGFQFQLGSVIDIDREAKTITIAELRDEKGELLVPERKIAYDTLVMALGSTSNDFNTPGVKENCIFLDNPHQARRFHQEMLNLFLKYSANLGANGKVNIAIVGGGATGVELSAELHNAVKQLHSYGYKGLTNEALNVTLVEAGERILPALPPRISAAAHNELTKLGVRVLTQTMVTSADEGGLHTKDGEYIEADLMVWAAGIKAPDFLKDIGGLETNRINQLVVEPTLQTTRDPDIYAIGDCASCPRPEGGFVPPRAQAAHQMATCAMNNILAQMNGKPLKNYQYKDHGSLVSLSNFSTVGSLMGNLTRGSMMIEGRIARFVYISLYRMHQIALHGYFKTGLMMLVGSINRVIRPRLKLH

Compound | Membrane-bound ATPase Activity Maximum inhibition [1, 6] [%] | F1-ATPase Activity Maximum inhibition (F1-ATPase) [%] | IC50 (F1-ATPase) [µM] | NDH-1 Deamino-NADH oxidase Maximum inhibition (NDH-1 (Complex I)) [%] | NDH-2 NADH oxidase Maximum inhibition ([2]; strain BA14 membranes) [%] | extent of inhibition of E. coli ATP synthase [3] | other results
O=c1c(O)cc([C@H]2Oc3cc(O)cc(O)c3C[C@H]2O)cc2c([C@H]3Oc4cc(O)cc(O)c4C[C@H]3O)cc(O)c(O)c12 [TF1, theaflavin] | 85 | 85 | 4 | 95 | 75 | – | IC50 ([1]; Membrane-bound ATPase Activity IC50, membrane vesicles from wild type strain 1100): ~60 µM and 60 µM; IC50 (NDH-1 (Complex I)): 45 µM; IC50 [2]: 3 µM
O=C(O[C@@H]1Cc2c(O)cc(O)cc2O[C@@H]1c1cc(=O)c(O)c2c(O)c(O)cc([C@H]3Oc4cc(O)cc(O)c4C[C@H]3O)c2c1)c1cc(O)c(O)c(O)c1 [TF2A, theaflavin-3-gallate] | 95 | 90 | 3 | 95 | 95 | – | IC50 [1, 7]: 20 µM; IC50 [2, 8]: 3.5 µM
O=C(O[C@@H]1Cc2c(O)cc(O)cc2O[C@@H]1c1cc(O)c(O)c2c(=O)c(O)cc([C@H]3Oc4cc(O)cc(O)c4C[C@H]3O)cc12)c1cc(O)c(O)c(O)c1 [TF2B, theaflavin-3′-gallate] | 95 | 95 | 1.5 | 95 | 90 | – | IC50 [1, 7]: 15 µM; IC50 [2, 8]: 2.5 µM
NC12CC3CC(CC(C3)C1)C2 [amantidin] | – | – | – | – | – | complete inhibition | –
O=c1cc(-c2ccccc2)oc2cc(O)c(O)c(O)c12 [baicalein] | – | – | – | – | – | complete inhibition | –
Oc1cc(O)c2c(c1)O[C@H](c1ccc(O)c(O)c1)[C@H](O)C2 [epicatechin, (−) epicatechin] | – | – | – | – | – | complete inhibition | IC50 ([3]; read-out: IC50, E. coli ATP synthase): 4000 µM
O=c1c(O)c(-c2ccc(O)cc2O)oc2cc(O)cc(O)c12 [morin] | – | – | – | – | – | complete inhibition | –
Oc1cc(O)cc(/C=C/c2ccc(O)c(O)c2)c1 [piceatannol] | – | – | – | – | – | complete inhibition | –
CC(N)C12CC3CC(CC(C3)C1)C2 (stereo not shown) [rimantadin] | – | – | – | – | – | complete inhibition | –
COc1cc(C2Oc3cc([C@H]4Oc5cc(O)cc(O)c5C(=O)[C@@H]4O)ccc3OC2CO)ccc1O (stereo partly shown) [silibinin] | – | – | – | – | – | complete inhibition | –
(−) epigallocatechin gallate [EGCG, reference compound] | 95 | 90 | 4.5 | 90 | 65 | – | IC50 [1, 7]: ~30 µM and 30 µM; IC50 [2, 8]: 20 µM; IC50 [4]: 17 µM
theaflavin-3,3′-digallate [TF3] | – | – | – | – | – | – | concentration at which superoxide production was completely eliminated ([5]; NADH oxidation by each dehydrogenase): about 15 μM; effect on superoxide production ([5]; added at levels in the range of the IC50 value): superoxide did not increase, but rather decreased
